Where “and” joins values, the source holds several entries; their conditions need not be identical. Equal values may be shown once. Calls of active or inactive are those of the source.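 The calls were made as follows: active = IC50 at or below 10 µM; inactive = IC50 above 10 µM.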
target: Insulin-degrading enzyme (Homo sapiens) (UniProt P14735); test: fluorescence artefact check, IDE FRET1 cleavage – biochemical, FRET1 substrate, round 2, artefact control for IDE inhibitor project, late-stage follow-up (AID 624340); conditions: recombinant WT IDE
Sequence (P14735 whole entry, looked up): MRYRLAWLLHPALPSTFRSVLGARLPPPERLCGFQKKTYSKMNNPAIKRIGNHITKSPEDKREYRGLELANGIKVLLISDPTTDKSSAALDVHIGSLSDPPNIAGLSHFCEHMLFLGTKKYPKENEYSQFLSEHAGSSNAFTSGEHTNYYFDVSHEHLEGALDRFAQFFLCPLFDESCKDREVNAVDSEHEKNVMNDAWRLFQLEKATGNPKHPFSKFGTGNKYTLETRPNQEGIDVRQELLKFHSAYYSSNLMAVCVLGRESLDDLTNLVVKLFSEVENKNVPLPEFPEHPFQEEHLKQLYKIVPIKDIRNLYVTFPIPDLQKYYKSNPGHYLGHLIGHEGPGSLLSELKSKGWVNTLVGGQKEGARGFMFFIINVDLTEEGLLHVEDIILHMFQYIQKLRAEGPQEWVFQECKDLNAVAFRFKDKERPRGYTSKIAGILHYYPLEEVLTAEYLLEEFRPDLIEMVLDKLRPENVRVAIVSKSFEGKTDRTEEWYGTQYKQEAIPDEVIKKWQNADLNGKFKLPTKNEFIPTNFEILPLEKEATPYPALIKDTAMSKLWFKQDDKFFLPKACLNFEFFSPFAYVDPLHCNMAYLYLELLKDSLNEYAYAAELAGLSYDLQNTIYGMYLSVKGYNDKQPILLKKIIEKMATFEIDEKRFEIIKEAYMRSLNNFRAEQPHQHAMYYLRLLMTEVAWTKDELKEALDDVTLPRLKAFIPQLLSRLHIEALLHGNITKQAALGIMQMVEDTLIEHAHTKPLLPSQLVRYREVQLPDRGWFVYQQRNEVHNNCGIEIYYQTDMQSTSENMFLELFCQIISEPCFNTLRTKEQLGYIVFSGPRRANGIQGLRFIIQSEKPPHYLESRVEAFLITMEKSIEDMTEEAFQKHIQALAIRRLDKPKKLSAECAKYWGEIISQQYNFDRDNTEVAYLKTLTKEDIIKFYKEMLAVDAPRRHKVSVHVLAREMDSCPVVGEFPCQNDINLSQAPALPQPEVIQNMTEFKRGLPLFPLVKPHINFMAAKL
In short: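 Assay system: Recombinant WT IDE | Input: 1 nM IDE final | Detection: Fluorescence at 335/385 nm | Times: Kinetic read every 2 min over 2 h, 22 °C | Repeats: Triplicate per concentration | Measure: IC50 from sigmoidal fit of initial-rate percent activity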

Structure (SMILES) | IC50
O=C(c1ccc(OCC2CCCO2)cc1)N1CCN(C(=O)C2COc3ccccc3O2)CC1 (stereo not given) | > 100 µM (inactive)
Cc1ccc(COCc2nnc(SCc3nc4ccccc4[nH]3)n2Cc2ccco2)cc1 | > 100 µM (inactive)
COc1ccc(C(=O)N2CCN(C(=O)C3COc4ccccc4O3)CC2)cc1 (stereo not given) | 5.89 µM and > 100 µM (inactive)
CCOc1ccc(C(=O)N2CCN(C(=O)C3COc4ccccc4O3)CC2)cc1 (stereo not given) | > 100 µM (inactive)
Cc1ccc(-c2nnc(SCc3nc4ccccc4[nH]3)n2Cc2ccco2)cc1 | > 100 µM (inactive)
O=C(c1ccc(Oc2ccc(F)cc2)cc1)N1CCN(C(=O)C2COc3ccccc3O2)CC1 (stereo not given) | > 100 µM (inactive)
c1ccc(-c2nnc(SCc3nc4ccccc4[nH]3)n2Cc2ccco2)nc1 | > 100 µM (inactive)
COc1ccc(OCC(=O)N2CCN(C(=O)c3ccc(OC)c(OC)c3)CC2)cc1 | > 100 µM (inactive)
c1ccc(-c2nnc(SCc3nc4ccccc4[nH]3)n2Cc2ccco2)cc1 | > 100 µM (inactive)
COc1ccc(C(=O)N2CCN(C(=O)CCc3c[nH]c4ccccc34)CC2)cc1OC | > 100 µM (inactive)
COc1ccc(C(=O)N2CCN(C(=O)COc3ccccc3)CC2)cc1OC | > 100 µM (inactive)
COc1ccc(C(=O)N2CCN(C(=O)C3CC(=O)N(c4ccccc4)C3)CC2)cc1OC (stereo not given) | > 100 µM (inactive)
COc1cccc(C(=O)N2CCN(C(=O)C3COc4ccccc4O3)CC2)c1 (stereo not given) | inactive
c1coc(Cn2c(SCc3nc4ccccc4[nH]3)nnc2-c2cccs2)c1 | > 100 µM (inactive)
COc1ccc(C(=O)N2CCN(C(=O)C(c3ccccc3)c3ccccc3)CC2)cc1OC | > 100 µM (inactive)
O=C(c1ccc(Oc2ccccc2)cc1)N1CCN(C(=O)C2COc3ccccc3O2)CC1 (stereo not given) | > 100 µM (inactive)
COc1cc(C(=O)N2CCN(C(=O)C3COc4ccccc4O3)CC2)cc(Cl)c1OC (stereo not given) | > 100 µM (inactive)
COc1ccc(C(=O)N2CCN(C(=O)COc3ccc(Cl)cc3)CC2)cc1OC | > 100 µM (inactive)
c1coc(Cn2c(SCc3nc4ccccc4[nH]3)nnc2-c2cnccn2)c1 | > 100 µM (inactive)
Clc1ccc(COCc2nnc(SCc3nc4ccccc4[nH]3)n2Cc2ccco2)cc1 | > 100 µM (inactive)
CC(=O)Nc1ccccc1C(=O)N1CCN(C(=O)C2COc3ccccc3O2)CC1 (stereo not given) | inactive
O=C(c1ccc2nc(C(F)(F)F)[nH]c2c1)N1CCN(C(=O)C2COc3ccccc3O2)CC1 (stereo not given) | inactive
Cc1nc(COc2ccc(C(=O)N3CCN(C(=O)C4COc5ccccc5O4)CC3)cc2)cs1 (stereo not given) | > 100 µM (inactive)
COc1ccc(C(=O)N2CCN(C(=O)COc3ccc(C)cc3)CC2)cc1OC | > 100 µM (inactive)
c1coc(Cn2c(SCc3nc4ccccc4[nH]3)nnc2-c2ccco2)c1 | > 100 µM (inactive)

Reference: PubChem BioAssay AID624340 (The Scripps Research Institute Molecular Screening Center, 2012)
